High-throughput results as filed in PubChem BioAssay.
This is a sample that favours compounds with a hit; in the whole collection about 6.7% have one here.
CHOP inh: CHOP inhibition in unfolded protein response; CHO-K1 CHOP-promoter luciferase, tunicamycin-induced, 15-18 h; inhibition, % at 10 µM; 220,000 compounds, 3.8% hits;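 active means compounds that reduced the stress-induced luciferase reporter signal by more than about 70% of percent inhibition, limit read from the data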
PREPL inh: inhibitors of human prolyl oligopeptidase-like enzyme PREPL; Q4J6C6; recombinant PREPL, fluorescence polarization activity-based probe; inhibition, % at 5.96 µM; 320,000 compounds, 0.68% hits; AID 2751; in the data active means inhibition above about 43%
Target sequence (Q4J6C6 whole entry, looked up): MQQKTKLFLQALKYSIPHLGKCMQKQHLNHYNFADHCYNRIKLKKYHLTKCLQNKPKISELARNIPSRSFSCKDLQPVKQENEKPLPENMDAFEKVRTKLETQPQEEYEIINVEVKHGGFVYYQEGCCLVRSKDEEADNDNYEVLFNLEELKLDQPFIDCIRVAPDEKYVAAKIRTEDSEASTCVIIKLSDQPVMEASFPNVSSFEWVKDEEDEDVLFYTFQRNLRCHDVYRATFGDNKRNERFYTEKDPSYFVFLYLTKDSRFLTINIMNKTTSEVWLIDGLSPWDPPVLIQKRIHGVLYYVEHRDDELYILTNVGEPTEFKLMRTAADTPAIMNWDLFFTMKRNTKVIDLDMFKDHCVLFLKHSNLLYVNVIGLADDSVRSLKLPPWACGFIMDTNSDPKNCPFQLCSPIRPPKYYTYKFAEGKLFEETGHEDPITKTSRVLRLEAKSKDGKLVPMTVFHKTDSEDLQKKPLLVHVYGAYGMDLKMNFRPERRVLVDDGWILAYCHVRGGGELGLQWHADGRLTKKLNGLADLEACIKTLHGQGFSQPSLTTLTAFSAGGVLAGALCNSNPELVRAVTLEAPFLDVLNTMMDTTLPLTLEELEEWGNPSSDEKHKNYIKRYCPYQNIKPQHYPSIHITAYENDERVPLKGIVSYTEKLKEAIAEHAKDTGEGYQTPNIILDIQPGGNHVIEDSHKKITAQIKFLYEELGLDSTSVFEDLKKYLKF
T cruzi inh: blocks replication of Trypanosoma cruzi | T. cruzi beta-gal in NIH3T3, luminescence, 90 h | inhibition, % (test concentration not listed) | 300,000 compounds, 1.4% hits | AID 1885;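 active means mean inhibition across valid replicates above about 55%, limit read from the data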;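 further: signal also drops with host cell toxicity which is not excluded here; higher percent means less beta-gal luminescence so fewer parasites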
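Assay system: NIH/3T3 fibroblasts plus reporter T. cruzi. Amount: NIH/3T3 cells, 5,000 per well. Buffer or medium: DMEM, 2% fetal bovine serum. Doses: compound pinned at 50 nL/well, DMSO. Schedule: ≥90 h infection period, 3 h prior cell attachment. Signal: luminescent β-galactosidase signal after 60 min lysis. Read-out: parasite load inhibition, %.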
Beta apoptosis: beta cell apoptosis inhibition; protection from apoptosis, % (no concentration beside the values); AID 435005; 300,000 compounds, 0.8% hits; INS-1E cytokine-induced death, ATP luminescence, 48 h; percent of positive-control rescue, neutral wells zero;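 active means Every replicate reaches about 75%, or at least half do and their mean reaches it too, limit read from the data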;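 further: higher means more ATP so stronger rescue from cytokine killing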
NR3A LBD binder: NR3A (human) ligand-binding domain modulation; NR3A LBD differential scanning fluorimetry, Tm shift; 0% = protein alone, 100% = glycine-bound protein; 340,000 compounds, 2.5% hits; Tm shift relative to glycine control, % at 25 µM;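 active means melting temperature shift of at least 10% of the positive control shift, at one fixed dose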
CSC inhib: blocks cancer stem cells; cancer stem cell-like cells viability, luminescence; inhibition, % at 7.5 µM; 300,000 compounds, 1.1% hits; in the data active means inhibition above about 75%; tested in HMLE shEcad cells
A number is an active result; n = inactive; u = inconclusive; x = no result shown.

SMILES	CHOP inh	PREPL inh	T cruzi inh	Beta apoptosis	NR3A LBD binder	CSC inhib
CC1CC(C)(C)N2C(=O)C3(Nc4ccccc4S3)c3cccc1c32 (stereo unspecified)	91	n	n	n	n	n
O=C(COC(=O)COc1ccc(Br)cc1)NNC(=O)c1ccccc1	x	n	x	n	n	n
Cc1ccc(S(=O)(=O)Nc2cccc(C(=O)NC3CCN(Cc4ccccc4)CC3)c2)cc1F	x	n	56	x	n	n
C[n+]1ccc(/C=C/c2c[nH]c3ccc(F)cc23)cc1	x	x	u	n	n	n
O=[N+]([O-])c1ccc(N=Nc2ccc(O)cc2O)cc1	n	n	n	n	n	83
COCCn1c(C)cc(/C=C(\C#N)C(=O)OCC(=O)Nc2ccc(S(N)(=O)=O)cc2)c1C	x	x	x	x	n	x
CN(CC(=O)Nc1ccc(F)c(F)c1F)C(=O)C1CCCCC1	x	n	x	n	n	n
Cc1ccccc1CC1(CO)CCCN(Cc2ccc(C#CC(C)(C)O)cc2)C1 (stereo unspecified)	n	n	n	n	n	n
CCOC(=O)c1sc(NC(=O)c2ccc(S(=O)(=O)N3CCOCC3)cc2)cc1C	n	n	n	n	20	n
CCOc1ccc(S(=O)(=O)N2CCC(C(=O)N3CCCCCC3)CC2)cc1Cl	x	n	n	n	12.6	n
CCOc1ccc(OCCC(=O)N(CCC2=CCCCC2)c2c(N)n(Cc3ccccc3)c(=O)[nH]c2=O)cc1	x	n	n	n	n	n
COc1ccccc1N(Cc1ccccc1)S(=O)(=O)c1cccc(C(=O)Nc2ccc(C)cn2)c1	x	n	62	n	n	n
Cc1cc(C)cc(NC(=S)NCc2ccc3[nH]c4c(c3c2)CCCC4)c1	n	n	n	x	17.1	n
CCCCSc1nc2ccc(Nc3nc(N4CCOCC4)nc(N4CCOCC4)n3)cc2s1	n	n	57	n	n	n
COCc1nnc(NS(=O)(=O)c2ccc(OC)cc2)s1	x	x	x	x	n	x
COc1cc(NC(=O)COc2cc3oc(=O)cc(C)c3cc2Cl)cc(OC)c1OC	x	n	n	n	n	n
COc1ccc(N2CCN(C3CCCN(C(=O)C4=C(C)OCCO4)C3)CC2)cc1 (stereo unspecified)	x	x	n	n	n	x
NS(=O)(=O)c1ccc(N/N=C/c2cn(-c3ccccc3)nc2-c2cccs2)c([N+](=O)[O-])c1	n	n	67	108	n	96
O=C1COc2ccc(S(=O)(=O)N3CCN(c4cccc(Cl)c4)CC3)cc2N1	x	n	n	n	n	n
O=C(Nc1ccc(-c2csc(-c3ccccc3)n2)cc1)c1ccccc1	n	n	n	n	13.3	n
CCC(OC(=O)CN1C(=O)C(=O)c2ccccc21)C(=O)Nc1ccccc1OC (stereo unspecified)	x	x	n	x	n	x
CCN(CC)CCOc1ccc(/C(=C(\Cl)c2ccccc2)c2ccccc2)cc1	x	n	n	n	n	103
CC(C)(C)OC(=O)NCc1ccc(NC(=O)c2nc[nH]c2C(=O)NCCCCNC(=O)c2[nH]cnc2C(=O)Nc2ccc(CNC(=O)OC(C)(C)C)cc2)cc1	x	n	x	n	n	120
CCOP(=O)(OCC)c1nc(-c2cccc3ccccc23)oc1N1CCOCC1	n	n	n	n	n	n
Cc1ccc(S(=O)(=O)N2CCC(=O)N(C(COCc3ccc(Cl)cc3Cl)Cc3ccccc3)CC2)cc1 (stereo unspecified)	n	n	75	n	n	n
SMILES	CHOP inh	PREPL inh	T cruzi inh	Beta apoptosis	NR3A LBD binder	CSC inhib
COc1ccc(-c2c/c(=N\c3nc(-c4ccccc4)c(C)s3)c3ccccc3o2)cc1O	x	n	n	n	15	80
O=C(Nc1ccc(S(=O)(=O)N2CCCCC2)cc1)c1ccc(F)cc1	x	n	n	n	n	x
CCOC(=O)c1sc(NC(=O)c2ccc(Cl)s2)cc1C	n	n	n	x	18	n
COCc1cc(CN2CCCC(C(=O)Nc3ccc(-c4ccco4)cc3)C2)ccc1OC (stereo unspecified)	x	n	n	n	n	n
COC(=O)Cn1c(=NC(=O)c2sc3ccccc3c2Cl)sc2cc(S(N)(=O)=O)ccc21	n	n	n	n	13	n
c1ccc2c(c1)Nc1cc3ccccc3cc1O2	x	x	x	x	n	x
O=C(NCc1cc([N+](=O)[O-])ccc1O)c1cccc(NS(=O)(=O)c2ccccc2)c1	x	n	n	n	n	n
O=c1[nH]c(CN2CCc3ccccc32)nc2scc(-c3cccs3)c12	88	n	n	n	n	n
CC(CN1CCN(C)CC1)OC(=O)c1ccc(Cl)cc1 (stereo unspecified)	n	n	59	n	n	n
Cc1cccc(NC(=O)c2c(O)c3ccccc3n(C)c2=O)c1	x	n	n	x	n	n
COc1ccc2o/c(=N\O)c(C(=O)Nc3ccc(C)cc3)cc2c1	n	x	n	x	16	x
COc1ccc(-c2cccc(C3CC=CC4C3C(=O)N(Cc3ccccc3)C4c3ccc(OC)c(Cl)c3)c2)cc1 (stereo unspecified)	n	n	n	n	n	n
Cc1c(Nc2cc(Cl)c3nonc3c2[N+](=O)[O-])c(=O)n(-c2ccccc2)n1C	108	x	x	x	n	x
COc1ccc(CNC(=O)c2sc3nc4c(c(C(F)(F)F)c3c2N)CCC4)cc1	n	n	n	n	x	n
CN(CCCNC(=O)c1ccccc1F)CCCNC(=O)c1ccccc1F	x	n	n	n	n	n
COc1cc(NC(=O)Cn2c(=O)n(-c3cccc(C)c3)c(=O)c3c(C)c(C)sc32)cc(OC)c1	92	n	n	n	n	n
COc1cccc(-n2c(SCC(=O)N3CCCCC3)nc3c([nH]c4ccccc43)c2=O)c1	71	n	n	x	n	n
CS(=O)(=O)N(CC(=O)N1CCN(Cc2ccccc2)CC1)c1cccc([N+](=O)[O-])c1	x	n	n	n	n	n
Cc1ccc(Nc2nc(-c3ccc(O)c(O)c3)cs2)nc1	n	x	n	x	42.6	x
COCCN(C(=O)C1CCCC1)c1c(N)n(Cc2ccccc2)c(=O)[nH]c1=O	n	n	n	n	n	n
CN1CCC(OC(=O)c2ccc(Cl)cc2Cl)CC1	n	n	57.9	n	n	n
CCCc1cc(=O)[nH]c(SCC(=O)NC2(C#N)CCCCC2)n1	x	n	x	n	n	x
Cc1cccc(C)c1N=Nc1c(C)cc(O)cc1C	x	n	n	n	n	99
N#Cc1c(N)nc(SCc2ccncc2)c(C#N)c1-c1cccs1	n	n	64	n	n	n
Cc1cc(Br)c(OCc2ccc(C(=O)N/N=C3\CC4CC=CC34)cc2)c(Br)c1 (stereo unspecified)	n	n	n	n	12	n
SMILES	CHOP inh	PREPL inh	T cruzi inh	Beta apoptosis	NR3A LBD binder	CSC inhib
CCOc1ccccc1NC(=O)CCCn1cc([N+](=O)[O-])cn1	n	n	n	n	n	n
Cc1ccc(NC(=O)C(C)Sc2nc(=O)cc(N)n2-c2ccccc2)cc1 (stereo unspecified)	73.3	n	n	n	n	n
O=C(c1ccc(Cl)c([N+](=O)[O-])c1)N(c1ccccn1)c1ccccn1	n	n	n	n	15	n
CC(C)(C)NC(=O)C(c1ccco1)N(C(=O)Cn1nnc(-c2ccc(F)cc2)n1)c1ccccc1F (stereo unspecified)	84	n	n	n	n	n
CCc1ccc(NC(=S)NC2CCN(Cc3ccccc3)CC2)cc1	n	n	n	n	n	n
CN(Cc1ccc(Cl)cc1Cl)C(=O)c1cccc(S(=O)(=O)N2CCN(c3ccccc3)CC2)c1	x	n	60	x	n	n
O=C(CCNC(=O)c1ccccc1)NCCc1ccc(Cl)cc1	x	n	n	n	n	n
